From ChEMBL document CHEMBL1141749, “Nitrogen-containing compounds from Salvia miltiorrhiza” (2005) come the findings set out here.

What all share (type): functional
What all share (conditions): for CC50: read-out: CD50 (the source's name)

One experiment relates to HeLa. The experiment is described as follows: Cytotoxicity against human HeLa cells by MTT assay. The method in brief:
(§1)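 MTT colorimetric read-out. The value is reported as CD50.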

In the next experiment the test system is HepG2. Kind of experiment: Cytotoxicity against human HepG2 cells by MTT assay. In short, it runs like this:
as §1

A further experiment concerns OVCAR-3. The experiment is described as follows: Cytotoxicity against human OVCAR-3 cells by MTT assay. The method in brief:
as §1

For the compound `Cc1nc2c(o1)c1c(C)coc1c1ccc3c(c12)CCCC3(C)C` [SALVIANEN], the Activity result in the experiment with HeLa, in the experiment with HepG2 and in the experiment on OVCAR-3 was “Dose-dependent effect” throughout. Besides, the values for the CC50 in the experiment with HeLa, with HepG2 and with OVCAR-3 were 32.3 µM, 30.4 µM and 39.5 µM, respectively.

For `Cc1coc2c1C(=O)C(=O)c1c-2ccc2c1CCCC2(C)C` [TANSHINONE IIA], the CC50 in the experiment with HeLa was 8.5 µM; with HepG2, 26.5 µM; in the experiment on OVCAR-3, 9.52 µM.

In the case of `Cc1nc2c3c(c4ccc5c(c4c2o1)CCCC5(C)C)OCC3C` (stereo unspecified), the figures for the CC50 in the experiment with HeLa, in the experiment with HepG2 and in the experiment on OVCAR-3 were 108 µM, 121 µM and 126 µM, respectively.

As for `C[C@H]1COC2=C1C(=O)C(=O)c1c2ccc2c1CCCC2(C)C` [CRYPTOTANSHINONE], the CC50 with HeLa was 17.2 µM; in the experiment on HepG2 it was 29.7 µM; in the experiment with OVCAR-3, 9.12 µM.

Consider `Cc1nc2c(o1)c1c3c(ccc1c1occ(C)c21)C(C)(C)CCC3` [NEOSALVIANEN], for which the CC50 with HeLa is 63.9 µM; in the experiment on HepG2, 59.2 µM; in the experiment with OVCAR-3 it was 74.6 µM.

As for `CC(C)C1=Cc2ccc3c4c([nH]c(c24)C1=O)C(=O)CC3(C)C` [SALVIADIONE], the CC50 in the experiment on HeLa amounted to 178 µM; in the experiment with HepG2, 137 µM; with OVCAR-3, 169 µM.
